# Assay results taken from ChEMBL document CHEMBL4346686, “Discovery and biological evaluation of novel androgen receptor antagonist for castration-resistant prostate cancer” (Eur J Med Chem, 2019).
# Legend:
# [1] = Antiproliferative activity against human LNCaP-AR cells assessed as reduction in cell viability incubated for 6 days by CCK8 assay; format: functional, cell-based; conditions: 144 h
# Summary of the method: (§1)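 Cells seeded (2×10^4 per well for VCaP, 1–3×10^3 for the others) and compound added after 24 h as a 9-point, 3-fold serial dilution. Exposure 6 days, then CCK-8 for 1–4 h and absorbance at 450 nm. IC50 from curve fit, mean of at least two independent experiments run in duplicate.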
# CWR22R = assay: Antiproliferative activity against human 22Rv1 cells assessed as reduction in cell viability incubated for 6 days by CCK8 assay; format: functional, cell-based; conditions: 22Rv1, 144 h; summary of the method: as §1
# PC-3 = assay: Antiproliferative activity against human PC3 cells assessed as reduction in cell viability incubated for 6 days by CCK8 assay; format: functional, cell-based; conditions: PC-3, 144 h; summary of the method: as §1
# L02 = assay: Antiproliferative activity against human L02 cells assessed as reduction in cell viability incubated for 6 days by CCK8 assay; format: cell-based; conditions: L02, 144 h; summary of the method: as §1
# VCaP = assay: Antitumor activity against human VCaP cells xenografted in BALB/c nude mouse assessed as inhibition of tumor growth at 30 mg/kg, po qd administered for 40 days relative to control; format: functional
# Summary of the method: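 Male BALB/c nude mice, 5 weeks old, s.c. 1 × 10^7 VCaP cells in DMEM/Matrigel (1:1). Castrated under Nembutal at 150–200 mm3 and randomized (n = 8–10). Once tumors regrew to 200–350 mm3, oral 30 mg/kg qd for 40 days. TGI = [1 − (T − T0)/(C − C0)] × 100 from mean tumor volumes on first and last treatment days.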
# [2] = Toxicity in BALB/c nude mouse xenografted with human VCaP cells assessed as weight loss at 30 mg/kg, po qd administered for 40 days relative to control; format: organism-based; conditions: in vivo, 960 h
smiles,measurement,setting,value
CNC(=O)c1ccc(N2C(=S)N(c3ccc(C#N)c(C(F)(F)F)c3)C(=O)C2(C)C)cc1F [ENZALUTAMIDE],IC50,[1],190 nM
same,IC50,CWR22R,> 30 µM
same,IC50,PC-3,> 30 µM
same,IC50,L02,17.1 µM
same,TGI,VCaP,43%
same,Activity,[2],Non-Toxic
